Source: ChEMBL document CHEMBL3045688, “Cytotoxic and insecticidal activities of derivatives of harmine, a natural insecticidal component isolated from Peganum harmala” (2010)
Converted amounts (≈) assume the structure as drawn. The source made the active and inactive calls. The rule behind the calls is not given here.

How the values were obtained:
Lipaphis erysimi [1] = assay: Insecticidal activity against Lipaphis erysimi (mustard aphids) assessed as increase in mortality at 50 to 200 mg/L after 24 to 48 hr; format: functional, organism-based
Outline: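 Apterous adult Lipaphis erysimi reared on mustard leaves. Leaf discs carrying 30–50 aphids dipped 3 s in aqueous suspensions (10 g/L DMSO/acetone stock, 0.5% emulsifier) at 50, 100, 200 mg/L final, blotted, held at 25 ± 1 °C and 50–60% RH. Mortality scored at 24 and 48 h, corrected against solvent control. Triplicate; LC50/LC90 by probit–log concentration regression.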

Culex quinquefasciatus [2] = assay: Insecticidal activity against fourth-instar larval stage of Culex quinquefasciatus assessed as increase in mortality at 50 to 100 mg/L after 24 hr; format: functional, organism-based
Outline: (§1)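 Early 4th-instar Culex pipiens quinquefasciatus larvae, 20 per bowl in 10 mL test solution. Compounds taken from a 10 g/L DMSO/acetone stock into water with 0.5% Tween-80 (final 1, 10, 50, 100 mg/L), held at 27 °C. Dead larvae, those unable to reach the surface on shaking, counted at 0, 2, 12 and 24 h. Abbott-corrected against solvent control, triplicate; LC50/LC90 by probit regression.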

Culex quinquefasciatus [3] = assay: Insecticidal activity against fourth-instar larval stage of Culex quinquefasciatus assessed as increase in mortality after 2 to 24 hr; format: functional, organism-based; outline: as §1
Culex quinquefasciatus [4] = assay: Insecticidal activity against fourth-instar larval stage of Culex quinquefasciatus assessed as mortality at 1 mg/L after 24 hr; format: functional
Outline: (§2)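 Early 4th-instar Culex pipiens quinquefasciatus from laboratory cultures, 20 per bowl in 10 mL test solution at 27 °C. Compounds from a 10 g/L DMSO–acetone stock suspended in water with 0.5% Tween-80 to 1, 10, 50 or 100 mg/L final. Dead larvae, those unable to reach the surface on shaking, counted at 0, 2, 12 and 24 h. Abbott-corrected against solvent control; triplicate; probit analysis.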

Sf9 = assay: Cytotoxicity against Spodoptera frugiperda (fall armyworm) Sf9 cells assessed as growth inhibition at 1 to 200 mg/L after 6 to 24 hr by MTT assay; format: functional, cell-based
Outline: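 Sf9 insect cells grown at 27 °C in TC-199-MK with 10% FCS, L-glutamine and penicillin–streptomycin–neomycin. Log-phase cells exposed to compounds (DMSO stock, 1% final solvent), 6, 12 or 24 h. MTT (5 mg/mL stock) added for a further 3 h, formazan dissolved in DMSO, A570 read. Inhibition = (A control − A treated)/A control ×100. Solvent-only control, triplicate.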

[5] = Cytotoxicity against Spodoptera frugiperda (fall armyworm) Sf9 cells assessed as growth inhibition at 200 mg/L after 24 hr by MTT assay; format: functional; conditions: for inhibition of growth at 200 µg/mL: Spodoptera frugiperda, Sf9, 24 h, read-out: GI
Outline: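 Sf9 cells kept at 27 °C in TC-199-MK with 10% FCS, L-glutamine and penicillin–streptomycin–neomycin. Log-phase cells in 96-well plates were exposed for 6, 12 or 24 h to compounds diluted in medium from a 1,000 mg/L DMSO stock, with 1% DMSO final; DMSO alone as control. MTT added for 3 h, formazan dissolved in DMSO, A570 read. Inhibition % = (Acontrol−Atreatment)/Acontrol×100. Run in triplicate.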

Lipaphis erysimi [6] = assay: Insecticidal activity against Lipaphis erysimi (mustard aphids) assessed as mortality at 200 mg/L after 48 hr; format: functional; conditions: in Brassica
Outline: (§3)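 Apterous adult Lipaphis erysimi reared on mustard leaves. Compounds from a 10 g/L DMSO–acetone stock suspended in water with 0.5% emulsifier to 50, 100 or 200 mg/L. Leaf discs carrying 30–50 aphids were dipped 3 s and blotted, then held at 25 ± 1 °C and 50–60% RH. Mortality scored at 24 and 48 h and corrected against solvent control. Triplicate; LC50/LC90 by probit–log concentration regression.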

Lipaphis erysimi [7] = assay: Insecticidal activity against Lipaphis erysimi (mustard aphids) assessed as increase in mortality after 48 hr; format: functional
Lipaphis erysimi [8] = assay: Insecticidal activity against Lipaphis erysimi (mustard aphids) assessed as mortality at 50 mg/L after 24 hr; format: functional; conditions: in Brassica; outline: as §3
Culex quinquefasciatus [9] = assay: Insecticidal activity against fourth-instar larval stage of Culex quinquefasciatus assessed as increase in mortality after 24 hr; format: functional; outline: as §2
Culex quinquefasciatus [10] = assay: Insecticidal activity against fourth-instar larval stage of Culex quinquefasciatus assessed as mortality at 100 mg/L after 24 hr; format: functional; outline: as §2
Culex quinquefasciatus [11] = assay: Insecticidal activity against fourth-instar larval stage of Culex quinquefasciatus assessed as increase in mortality at 50 mg/L after 24 hr; format: functional, organism-based; outline: as §1

| SMILES | Activity (Lipaphis erysimi [1]) | Activity (Culex quinquefasciatus [2]) | Activity (Culex quinquefasciatus [3]) | mortality at 1 µg/mL (Culex quinquefasciatus [4]) [%] | further results |
| --- | --- | --- | --- | --- | --- |
| O=C(O)C1Cc2c([nH]c3ccccc23)CN1 (stereo unspecified) | Active | Active | Dose-dependent effect | < 34.9 |  |
| COC(=O)C1Cc2c([nH]c3ccccc23)C(C(Cl)(Cl)Cl)N1 (stereo unspecified) | Active | Active | Dose-dependent effect | < 34.9 | growth inhibition (GI) (Sf9): inactive |
| COC(=O)c1cc2c([nH]c3ccccc32)c(-c2c(C)nn(-c3ccccc3)c2Cl)n1 | Active | Active | Dose-dependent effect | < 34.9 | inhibition of growth at 200 µg/mL [5]: 60.9% |
| COc1cc(C2NC(C(=O)O)Cc3c2[nH]c2ccccc32)ccc1O (stereo unspecified) | Active | Active | Dose-dependent effect | < 34.9 |  |
| CC1NC(C(=O)O)Cc2c1[nH]c1ccccc21 (stereo unspecified) | Active | Active | Dose-dependent effect | < 34.9 |  |
| COC(=O)c1cc2c([nH]c3ccccc32)c(-c2ccccc2)n1 |  |  | Dose-dependent effect | < 34.9 | mortality at 200 µg/mL (Lipaphis erysimi [6]): 75.8%; LC90 (Lipaphis erysimi [7]): 418.63 µg/mL (≈ 1380 µM); LC50 (Lipaphis erysimi [7]; Lipaphis erysimi, in Brassica, 48 h): 68 µg/mL (≈ 225 µM); mortality at 50 µg/mL (Lipaphis erysimi [8]): 15.3%; LC90 (Culex quinquefasciatus [9]): 295.13 µg/mL (≈ 976 µM); LC50 (Culex quinquefasciatus [9]; Culex quinquefasciatus, Instar larval stage, 24 h): 24 µg/mL (≈ 79.3 µM); mortality at 100 µg/mL (Culex quinquefasciatus [10]): 80.5%; Activity (Culex quinquefasciatus [11]): Active |
| O=C(O)C1Cc2c([nH]c3ccccc23)C(c2ccccc2)N1 (stereo unspecified) |  |  | Dose-dependent effect | < 34.9 | mortality at 200 µg/mL (Lipaphis erysimi [6]): 87.3%; LC90 (Lipaphis erysimi [7]): 240.1 µg/mL (≈ 821 µM); mortality at 50 µg/mL (Lipaphis erysimi [8]): 36.4%; LC90 (Culex quinquefasciatus [9]): 88.29 µg/mL (≈ 302 µM); mortality at 100 µg/mL (Culex quinquefasciatus [10]): 93.3%; Activity (Culex quinquefasciatus [11]): Active; inhibition of growth at 200 µg/mL [5]: 71.5% |
| COC(=O)C1Cc2c([nH]c3ccccc23)CN1 (stereo unspecified) | Active | Active | Dose-dependent effect | < 34.9 |  |
| COC(=O)C1Cc2c([nH]c3ccccc23)C(c2ccc(O)c(OC)c2)N1 (stereo unspecified) | Active | Active | Dose-dependent effect | < 34.9 |  |
| COC(=O)C1Cc2c([nH]c3ccccc23)C(C)N1 (stereo unspecified) | Active | Active | Dose-dependent effect | < 34.9 |  |
| COc1ccc2c(c1)[nH]c1c(C)nccc12 [HARMINE] | Active | Active |  |  | mortality at 200 µg/mL (Lipaphis erysimi [6]): 49.6%; Imax [5]: 40.31% |
| COC(=O)c1cc2c([nH]c3ccccc32)c(C)n1 | Active | Active | Dose-dependent effect | < 34.9 |  |
| COC(=O)c1cc2c([nH]c3ccccc32)c(-c2ccccc2O)n1 | Active | Active | Dose-dependent effect | < 34.9 |  |
| Cc1nc(C(=O)O)cc2c1[nH]c1ccccc12 [HARMAN-3-CARBOXYLIC ACID] | Active | Active | Dose-dependent effect | < 34.9 |  |
| COC(=O)C1Cc2c([nH]c3ccccc23)C(c2ccccc2)N1 (stereo unspecified) | Active | Active | Dose-dependent effect | < 34.9 |  |
| O=C(O)C1Cc2c([nH]c3ccccc23)C(C(Cl)(Cl)Cl)N1 (stereo unspecified) | Active | Active | Dose-dependent effect | < 34.9 |  |
| COC(=O)c1cc2c([nH]c3ccccc32)c(-c2ccc(Cl)cc2)n1 | Active | Active | Dose-dependent effect | < 34.9 |  |
